The series relates to MS2 coat protein. The experiment in a line: apparent Kd, MS2 coat protein; higher = weaker binding; RNA-MaP array; FMN 200 µM where present. In short, it runs like this:
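Apparent Kd: the median of filtered binding-curve fits from single clusters. Designs were transcribed on Illumina sequencing-chip clusters by stalled E. coli RNA polymerase and titrated with SNAP-549-labelled MS2 coat protein from 0.7 or 1.5 nM, doubling to 3 µM, in 100 mM Tris-HCl pH 7.5, 80 mM KCl, 4 mM MgCl2, BSA, DTT, yeast tRNA and Tween-20. Each series ran without and then with constant ligand, and green signal was normalised to red-channel RNA signal and control-cluster median Fmax.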

Setting [1] is: designed as: OFF switch for flavin mononucleotide, no ligand.
Where [2] appears, read: ligand present: flavin mononucleotide, designed as: OFF switch for flavin mononucleotide.
Where [3] appears, read: designed as: ON switch for flavin mononucleotide, no ligand.
[4] abbreviates: ligand present: flavin mononucleotide, designed as: ON switch for flavin mononucleotide.

With “CGAUAGGACAGAGGAUAUACACAUGAGGAUCACCCAUGUGAUUACAACUCUUAAGAUUCAAACAUGUAGAAGGCUGUCCUAUCG”, the “apparent Kd” value runs as follows: under setting [1], 0.0119 µM; under setting [2], 0.0304 µM.
The matching figures for “CGUUUGUGGCAACUAUCCUCACAUGAGGAUCACCCAUGUAGGGAGGAUAUGCAUUUAAAGAAGUGGCAGAAGGCCCUACACGAA”: 0.101 µM and 0.0895 µM.
The matching figures for “CCUCAGUUAGGAUAUUACUAAUCACUAACCGGGCAACUGGGUAAGAAGGAACAUGAGGAUCACCCAUGUUACGU”: 0.0221 µM and 0.0222 µM.
Take “GUGCAUACGUGAGGAUAUGUAUUAGCUCGUGGUACAGAAGGCAUGUCUGAUGACAUGAGGAUCACCCAUGUUGGCACAGUGCGC”: the “apparent Kd” value under setting [3] worked out at 0.0482 µM and the “apparent Kd” value under setting [4] is 0.0276 µM.
As to “GGUACUCAAAGAGUACCAAUACGAACAUGAGGAUCACCCAUGUAGGAUAUGCUAUGCAAAGCAUAGCAGAAGGACAUGUGCCUU”, the “apparent Kd” value was 0.0417 µM under setting [1] and 0.276 µM under setting [2].
On to “GCGGGACGUCGAGGAUAUGGGUGUGCGAGUCUUGGCACUGGACAUGAGGAUCACCCAUGUCGCUUCCAGAAGGCGACGUCCCUA”, for which the “apparent Kd” value reads like this: under setting [3], 0.0348 µM; under setting [4], 0.00667 µM.
For “ACCAGUGCAUCAGGAUAUCCUCACAUGAGGAUCACCCAUGUAAUGAGCCGAGGAGAAGGGAUGUGAACUCCAGUUAUCGAUCGU”, in that order: 0.101 µM and 0.0141 µM.
The matching figures for “GUAACAUGAGGAUCACCCAUGUCGUGCUAGAUGAGUUCUGGUGAGGAUAUACAUGGUAAAUAACUGUAGAAGGCGCUGGGUACA”: 0.132 µM and 0.105 µM.
In the case of “CGAUAACAUAGUUAUCCGUAACGUACAUGAGGAUCACCCAUGUAGGAUAUGUUACUAAACUAGUAACAGAAGGACAUGAGUAUU”, the “apparent Kd” value is 0.0549 µM under setting [1] and 0.315 µM under setting [2].
Take “GGAUGAGCAAUAGGAUAUGCUGGGAUUGAAUGGGUAGAAGGAUUUCUAGUGGUAAAGACAUGAGGAUCACCCAUGUCGCGGCCC”: the “apparent Kd” value under setting [3] came out at 0.0457 µM and the “apparent Kd” value under setting [4] came to 0.0452 µM.
As for “UUUUAACAUGAGGAUCACCCAUGUGAGGAUAUCGUAAUUUUUAUUAAUAUUAAUAAAACGAGAAGGCACAUUUU”, the “apparent Kd” value was 0.0966 µM under setting [1] and 0.081 µM under setting [2].
For the sequence “GCCGCAGGAACAGGAUAUGUGGGCAUAAAAUUAUACCAGGCCCACAUGAGGAUCACCCAUGUGACACAGAAGGGUUCCUAAAUA”, the “apparent Kd” value runs as follows: under setting [3], 0.619 µM; under setting [4], 0.0298 µM.
On to “AGCGAGCUAGGAUAUACAUGAGGAUCACCCAUGUCUUUUUAGUACUACGGUGGAAGAUGUAGAAGGAGUGAGAA”, for which the “apparent Kd” value came out at 0.0951 µM under setting [1] and 0.0683 µM under setting [2].
For “AUCAUGUAAGGAUAUCUUACAUGUGACUUCGGUCACUGUUCAGAGAAGGUACAUGAGGAUCACCCAUGUAGAAC”, in that order: 0.0187 µM and 0.0284 µM.
For “CGAUGGCAUGUAGGAUAUCGAGCUCAAAGAGCUCGAGAAGGACAUGAGGAUCACCCAUGUCGUCACAGACAGUGACGGCUAUCG”, in that order: 0.0244 µM and 0.133 µM.
Take “AAGCAGUGUAAAUAAACUCAAAUACAUGAGGAUCACCCAUGUAAGGAUAUGCAGUGGAAUACACUGCAGAAGGUACAUCACUGC”: the “apparent Kd” value is, setting by setting: under setting [1], 0.0151 µM; under setting [2], 0.0226 µM.
In the case of “UACAAUCUAUCUGAGGAUAUCAUGAUUAUAACAUGAGGAUCACCCAUGUGCAGGAAAACUGCAUAUGAGAAGGCAGAUAGAUUGU”, the “apparent Kd” value is, setting by setting: under setting [3], 0.611 µM; under setting [4], 0.098 µM.
For “AGCUACGUUUCGUAGCAGUGUCAUCGAGAAGGCCUCAUUACAUGAGGAUCACCCAUGUGGACAUGGGAGGAUAUCGAUGAUACA”, in that order: 0.487 µM and 0.212 µM.
Turning to “GGUGCAAUGUAGAAGGCAGAUCUGAUUCAGAUCUGAGGAUAUACAUGAGGAUCACCCAUGUUAUGCACCAGCACGAGAGUGCAA”, the “apparent Kd” value reads like this: under setting [1], 0.00657 µM; under setting [2], 0.0126 µM.
For “GCGAAUAACGAGGAUAUCGUAUCGGAAACGAUACGAGAAGGUGUAACAUGAGGAUCACCCAUGUUCCUCAACGC”, in that order: 0.0375 µM and 0.0364 µM.
As to “ACAUGUUUUGUAGGAUAUCACUAGUUGUGUUAUAUAUUUGUUAUAAUGUAUUGAGAAGGACAUUUACAUGAGGAUCACCCAUGU”, the “apparent Kd” value under setting [2] was 0.00744 µM.
As to “UGUGUGUGACAGGAUAUGCUGGUUGUGAGACGGGUAGAAGGGUCUACAUGAGGAUCACCCAUGUGGCCGGUUGG”, the “apparent Kd” value is, setting by setting: under setting [1], 0.0231 µM; under setting [2], 0.0206 µM.
The matching figures for “GAGAAGUCAGGAUAUGCAUGGCGGGACUUGCGUCGUGGCGUGCAGAAGGGACAUGAGGAUCACCCAUGUGGAGU”: 0.163 µM and 0.235 µM.
In the case of “GUUUCUAUAAGUUAUAUUUAACAGUCAGAAGGUGAUACUACGACAUGAGGAUCACCCAUGUAAUUCAAGGAUAUGAACUUAAUC”, the “apparent Kd” value was 1.57 µM under setting [3] and 0.999 µM under setting [4].

The values are drawn from the EternaBench riboswitch data.
